MC4R antag cAMP = human MC4R antagonism in cAMP assay. P32245. MC4R-expressing cells, MTII-stimulated cAMP, LANCE TR-FRET. inhibition, % at 6.5 µM. 360,000 tested, 0.48% active;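 active = inhibition above its plate's cutoff, the mean of tested wells on that plate plus 3 SD, cut at about 29% in these data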;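 also: 0% = Melanotan II alone and 100% = Melanotan II plus saturating MCL0020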
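Material: U2OS-MC4R stable cell line | Reagent: Melanotan II challenge after compound preincubation | Doses: One concentration, 6.5 µM nominal | Incubation: 30-min compound preincubation, 1-h Melanotan II challenge, 1-h detection, room temperature | Signal: TR-FRET cAMP assay | Replicates: One well per compound, no replicates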
NOD2 RIPK2 PPI = blocks binding of human NOD2 to RIPK2 | CHO BLA complementation NOD2-RIPK2, CCF4 ratio | 360,000 tested, 0.38% active | O43353 | inhibition, % at 4.98 µM; in the data active = inhibition above about 21%;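 also: 0% = vehicle only and 100% = reference blocker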
TLR9-MyD88 inh = inhibitors of human TLR9-MyD88 binding; CHO BLA complementation TLR9-MyD88, CCF4 FRET ratio; Q9NR96+Q99836; inhibition, % at 4.98 µM; 340,000 tested, 0.21% active;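 active = inhibition above the mean over all tested compounds plus 3 SD, cut at about 21% in these data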;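 also: 0% = DMSO only wells and 100% = clavulanate BLA inhibitor control wells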
NTR1 agonist = NTR1 (human) agonism | NTR1-U2OS beta-arrestin-GFP spot imaging, agonist mode | AID 493036 | P30989 | activation, % at 20 µM | 330,000 tested, 0.17% active;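 active = activation at or above 40% of the spot to cytoplasm intensity ratio, with at least 20 cells analyzed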;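 also: 0% = DMSO without peptide and 100% = 100 nM NTR1 peptide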
TLR4 MyD88 comp = inhibitors of human TLR4-MyD88 binding; O00206+Q99836; HeLa CL3-4 TLR4/MyD88 BLA complementation, FRET ratio; inhibition, % at 8.4 µM; 200,000 tested, 0.18% active; AID 861; in the data active = inhibition above about 25%;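 also: 0% = vehicle and 100% = reference inhibitor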
MC4R barr agon = agonists of human melanocortin 4 receptor (MC4R) beta-arrestin | 360,000 tested, 0.98% active | U2OS MC4R beta-arrestin complementation, luminescence; percent of melanotan II response, DMSO zero | P32245 | activation, % at 8.9 µM;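 active = activation above a per-plate cutoff, the mean activation of sample wells on that plate plus 3 SD, cut at about 8% in these data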
TLR9-MyD88 cf = confirmation of human TLR9-MyD88 binding inhibitors; shares compounds with TLR9-MyD88 inh; CHO TLR9/MyD88 BLA complementation, CCF4 FRET ratio; inhibition, % at 4.98 µM; 680 tested, 51% active; AID 540250;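 active = mean inhibition across three repeats above about 21% taken from the earlier screen, limit read from the data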;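 also: blue over green emission ratio reports constitutive TLR9 MyD88 association via BLA complementation; 0% = DMSO vehicle wells and 100% = clavulanate BLA inhibitor wells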
Target sequence (Q9NR96 whole entry, looked up): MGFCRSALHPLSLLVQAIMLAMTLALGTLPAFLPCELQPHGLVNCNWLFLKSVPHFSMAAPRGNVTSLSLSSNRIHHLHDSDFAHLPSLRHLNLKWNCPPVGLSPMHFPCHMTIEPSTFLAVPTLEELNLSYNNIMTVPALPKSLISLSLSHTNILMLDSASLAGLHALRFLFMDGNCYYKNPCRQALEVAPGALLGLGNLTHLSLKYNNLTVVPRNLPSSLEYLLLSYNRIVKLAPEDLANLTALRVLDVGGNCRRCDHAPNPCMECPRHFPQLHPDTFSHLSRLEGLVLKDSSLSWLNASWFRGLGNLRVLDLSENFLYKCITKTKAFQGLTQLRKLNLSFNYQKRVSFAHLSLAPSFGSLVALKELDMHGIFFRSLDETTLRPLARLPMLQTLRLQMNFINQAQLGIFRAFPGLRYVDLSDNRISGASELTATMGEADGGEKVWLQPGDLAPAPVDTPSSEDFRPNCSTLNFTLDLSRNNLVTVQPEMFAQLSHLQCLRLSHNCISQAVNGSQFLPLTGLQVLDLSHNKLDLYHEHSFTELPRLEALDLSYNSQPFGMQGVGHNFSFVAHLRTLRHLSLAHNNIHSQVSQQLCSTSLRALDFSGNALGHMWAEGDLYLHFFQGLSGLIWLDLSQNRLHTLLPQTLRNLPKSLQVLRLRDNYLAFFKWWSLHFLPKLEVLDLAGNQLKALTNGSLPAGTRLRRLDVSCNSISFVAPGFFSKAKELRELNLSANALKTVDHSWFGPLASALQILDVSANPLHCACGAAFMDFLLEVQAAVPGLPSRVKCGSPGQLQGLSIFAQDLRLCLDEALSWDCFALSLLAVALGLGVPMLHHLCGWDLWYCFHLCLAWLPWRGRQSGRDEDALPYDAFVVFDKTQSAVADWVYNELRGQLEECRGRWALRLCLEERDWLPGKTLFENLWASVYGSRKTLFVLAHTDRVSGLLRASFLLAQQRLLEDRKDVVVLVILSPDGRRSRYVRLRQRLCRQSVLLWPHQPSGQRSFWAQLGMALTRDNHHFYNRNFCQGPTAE
BLA counter = beta-lactamase reporter inhibition, counter-screen artifact; shares compounds with TLR9-MyD88 inh; CHO-BLA cells, CCF4 FRET ratio, BLA reporter; inhibition, % at 4.98 µM; 680 tested, 7% active;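 active = mean inhibition above a 50% cutoff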;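 also: counterscreen of TLR9-MyD88 hits on CMV-driven BLA in CHO-K1 cells; 0% = DMSO alone and 100% = clavulanate blocking BLA; higher means less blue over green ratio so more BLA blockade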
TLR9 CHO cytotox = CHO cell toxicity counter-screen for TLR9-MyD88 inhibitors; shares compounds with TLR9-MyD88 inh; TLR9-MyD88 CHO cells cytotoxicity, luminescence; inhibition, % at 4.98 µM; 680 tested, 39% active; AID 588336; in the data active = inhibition above about 11%
Active calls of the source: *; / = no result shown. This is a sample that favours compounds with a hit; in the whole collection about 1.9% have one here.

SMILES	MC4R antag cAMP	NOD2 RIPK2 PPI	TLR9-MyD88 inh	NTR1 agonist	TLR4 MyD88 comp	MC4R barr agon	TLR9-MyD88 cf	BLA counter	TLR9 CHO cytotox
O=C1C=CC(=O)N1c1ccccc1N1C(=O)C=CC1=O	37*	-4	46*	/	/	-4	66*	38	99*
Cc1ccc(Cn2cccc2/C=C2/C(=N)N3C=CSC3=NC2=O)cc1	-3	-7	30*	2	1	4	6	11	16*
O=S(=O)(c1cccc(-c2nnc3n2CCCCC3)c1)N1CCCC1	15	4	4	3	-12	1	/	/	/
COc1ccc(CNn2c(-c3cccs3)nc3ccccc3c2=O)cc1OC	5	-12	22*	7	-1	0	1	1	12*
Cc1cccc(C)c1-n1nnnc1C1(C)CCC(=O)N1CCc1ccc(O)cc1 (stereo not drawn)	/	-5	/	/	/	/	/	/	/
COc1cccc(C2CC(=O)Nc3c2c(=O)n(C)c(=O)n3C)c1OC (stereo not drawn)	1	-9	24*	4	-15	0	-2	-3	-5
CC1(C)Cc2c(c(N3CCOCC3)nc3snc(NC(=O)c4ccccc4)c23)CO1	5	5	2	0	3	1	/	/	/
CC(C)(C)NC(=O)NC(=O)Cn1cc(C(F)(F)F)ccc1=O	7	-10	7	1	9	-1	/	/	/
O=C(NCC1CCCO1)c1cccc2c1C(=O)c1ccc(N3CCC(Cc4ccccc4)CC3)cc1S2(=O)=O (stereo not drawn)	18	51*	32*	1	/	0	23*	25	10
COC(=O)[C@]12CCCCC=C1N(Cc1ccccc1)C(=O)[C@H](CC(=O)NCC1CCCCC1)C2	/	-2	/	/	/	/	/	/	/
CC1=C(C(=O)N(C(C)C)C(C)C)CC(CC(=O)NC2CC2)C(=O)N1CCCN1CCCC1=O (stereo not drawn)	/	-7	/	/	/	/	/	/	/
Cc1cc(C)c2nc(NNC(=O)c3cc(-c4cccs4)nc4ccccc34)sc2c1	9	15	25*	11	7	-2	1	4	-2
O=C(N/N=C\c1c(O)ccc2ccccc12)c1cncc(Br)c1	12	11	23*	3	/	-1	18	15	60*
O=[N+]([O-])c1ccc(O)c(Nc2c([N+](=O)[O-])ccc3nonc23)c1	-10	14	-6	1	/	-4	/	/	/
Cc1cccc(NC(=O)c2cc(-c3cc(Cl)ccc3O)n[nH]2)c1	-7	-40	23*	2	/	3	-6	-2	-10
Cc1c(OCC(=O)NCc2ccncc2)ccc2c3c(c(=O)oc12)CCCC3	-8	-13	-7	0	/	0	/	/	/
COc1ccc(-c2cnc3c(NC(C)=O)cc(-c4cccc(NS(C)(=O)=O)c4)cn23)cc1OC	2	-2	/	/	/	3	/	/	/
O=Nc1c(O)n(Cc2cccc(Cl)c2)c2ccccc12	4	20	26*	2	4	4	18	16	14*
CCOC(=O)CCc1c(C)c2ccc(OCc3nn[nH]n3)cc2oc1=O	5	-5	-2	-2	-8	-1	/	/	/
O=c1c2cc([N+](=O)[O-])ccc2sn1-c1ccccc1	5	7	29*	/	/	-3	37*	0	87*
COC(=O)C[C@@H]1CC[C@H](NS(=O)(=O)c2cccc(F)c2)[C@@H](CO)O1	/	-3	/	/	/	/	/	/	/
COc1ccc(OC)c(/C=C/c2nc3ccccc3[nH]c2=O)c1	-5	14	28*	4	/	4	30*	32	0
O=C1Nc2ccc(Br)cc2C1=Nc1cccnc1	0	-13	/	-1	/	-3	/	/	/
O=C1NC[C@@H](Cc2ccc(O)cc2)N(CCCCC2CCCCC2)C1=O	/	-8	/	/	/	/	/	/	/
O=Nc1onc(-c2ccc([N+](=O)[O-])cc2)c1NO	3	2	36*	0	7	-2	4	2	0
SMILES	MC4R antag cAMP	NOD2 RIPK2 PPI	TLR9-MyD88 inh	NTR1 agonist	TLR4 MyD88 comp	MC4R barr agon	TLR9-MyD88 cf	BLA counter	TLR9 CHO cytotox
Cc1cc(NC(=O)C(C)SCC(=O)OCC(=O)Nc2c(C)cccc2C(C)C)no1 (stereo not drawn)	1	-6	6	3	/	2	/	/	/
C/C(=N/Nc1ccc([N+](=O)[O-])cc1)c1c[nH]c2ccccc12	22	7	37*	2	/	-3	24*	19	3
COc1ccc(C2CC(c3ccncc3)=NN2c2ccc(S(N)(=O)=O)cc2)cc1 (stereo not drawn)	6	37*	19	-1	/	1	12	19	16*
CC(=O)Nc1ccc(NC(=O)CSc2ccccn2)cc1	-10	-4	-3	2	-17	0	/	/	/
COc1cc(C(=O)Nc2ccc(C(C)=O)cc2)c(Br)c(OC)c1OC	7	11	21*	-1	0	0	1	-2	5
COc1ccc2c(C#N)c3ccccn3c2c1	9	11	21*	0	24	2	5	8	7
COCC(=O)N1CCC(Oc2ccc(C(=O)N[C@H](C(=O)OC)C(C)C)cc2)CC1	18	-1	-8	1	/	-2	/	/	/
CCC(C)(C)C(=O)Nc1cccc(Cl)c1C	3	4	-5	0	-2	-2	/	/	/
CCCCC(=O)Nc1ccc(NC(=O)c2ccc([N+](=O)[O-])cc2Cl)cc1OC	19	-10	-7	-2	-16	0	/	/	/
Cc1ccc2nc(N(CCCN(C)C)C(=O)CCc3ccccc3)sc2c1	-3	4	6	/	4	0	/	/	/
C/C(=N/Nc1ccc([N+](=O)[O-])cc1)c1ccc(C)cc1C	10	21	22*	9	18	-2	19	16	0
COc1cc(/C=C2/C(=O)CNC2=O)ccc1O	-11	-3	1	1	3	-2	/	/	/
COC(=O)c1ccc(NC(=O)c2nc(S(=O)(=O)Cc3cccc(C)c3)ncc2Cl)cc1	14	18	42*	-2	/	-6	33*	27	100*
COc1ccc2oc(=O)c(-c3nnc(N)s3)cc2c1	-9	17	21*	5	4	0	8	11	-3
N#CC1=C(N)Oc2cc(O)c(Cl)cc2C1c1ccccc1F (stereo not drawn)	1	1	22*	-1	/	3	2	5	-2

From PubChem
